Activity calls are given as the source filed them. No cut-off for these calls is given here.
Biological target: T1, Non-lysosomal glucosylceramidase (Mus musculus) (UniProt Q69ZF3)
T1 sequence (whole entry): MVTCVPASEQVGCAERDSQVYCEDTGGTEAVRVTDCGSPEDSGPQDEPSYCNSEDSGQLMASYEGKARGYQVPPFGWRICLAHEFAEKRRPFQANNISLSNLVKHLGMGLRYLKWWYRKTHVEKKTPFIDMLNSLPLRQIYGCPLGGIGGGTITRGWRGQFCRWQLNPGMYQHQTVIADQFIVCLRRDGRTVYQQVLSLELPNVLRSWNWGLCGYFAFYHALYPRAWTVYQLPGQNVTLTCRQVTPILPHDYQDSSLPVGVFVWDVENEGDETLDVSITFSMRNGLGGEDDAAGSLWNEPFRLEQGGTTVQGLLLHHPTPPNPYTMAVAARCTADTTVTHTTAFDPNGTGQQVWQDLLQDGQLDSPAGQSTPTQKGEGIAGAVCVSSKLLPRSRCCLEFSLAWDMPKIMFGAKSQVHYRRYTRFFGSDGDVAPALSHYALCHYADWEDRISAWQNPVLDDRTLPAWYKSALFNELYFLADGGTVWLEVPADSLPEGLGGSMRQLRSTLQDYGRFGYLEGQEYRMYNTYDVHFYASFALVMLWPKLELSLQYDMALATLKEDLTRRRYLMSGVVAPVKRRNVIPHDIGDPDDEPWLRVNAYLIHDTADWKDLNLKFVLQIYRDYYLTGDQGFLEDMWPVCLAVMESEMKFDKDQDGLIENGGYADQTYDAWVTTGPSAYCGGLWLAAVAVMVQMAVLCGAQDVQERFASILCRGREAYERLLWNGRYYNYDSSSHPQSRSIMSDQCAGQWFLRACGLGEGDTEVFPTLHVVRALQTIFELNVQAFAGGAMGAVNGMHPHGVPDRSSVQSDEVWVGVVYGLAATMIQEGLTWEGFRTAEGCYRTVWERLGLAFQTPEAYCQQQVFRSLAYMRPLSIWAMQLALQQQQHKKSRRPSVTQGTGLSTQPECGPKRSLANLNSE
Assay: Inhibition of GBA2 activity in mouse tissue homogenate at 50 uM
Summary of the method: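 Mouse tissue homogenates were used to separate nonlysosomal GBA2 from lysosomal GCase β-glucosidase activity. Compounds were screened at 50 and 5 μM with 3 mM substrate. Two independent experiments, each run in duplicate.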

- inhibition: Active
Compound: CCCCCCCCCN1C[C@H](O)[C@@H](O)[C@H](O)[C@H]1CO

Source: ChEMBL document CHEMBL2163314, “Potent aminocyclitol glucocerebrosidase inhibitors are subnanomolar pharmacological chaperones for treating gaucher disease” (J Med Chem, 2012)
